The results in this text go back to ChEMBL document CHEMBL4765445, “Structure-activity relationship study of novel quinazoline-based 1,6-naphthyridinones as MET inhibitors with potent antitumor efficacy” (Eur J Med Chem, 2020).

SMILES strings stand for the structures.

For data set [1], the target named is T1, Hepatocyte growth factor receptor (Homo sapiens, UniProt P08581). Nature of the data set: Inhibition of recombinant MET kinase domain (unknown origin).
For the next data set, the species on record is Homo sapiens. Nature of the data set: Selectivity ratio of IC50 for recombinant VEGFR2 (unknown origin) to IC50 for recombinant MET (unknown origin). The method in brief: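 In vitro enzyme assays used purified recombinant MET and VEGFR-2 kinase domains, each tested separately. IC50 values are in nM. The ratio divides the VEGFR-2 enzyme IC50 by the MET enzyme IC50.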

Data set [2] can be described thus: Half life in human liver microsomes. It counts as ADME, Microsome.
For data set [3], the target named is T1, Hepatocyte growth factor receptor. Nature of the data set: Inhibition of MET in human MKN-45 cells assessed as reduction in HGF-mediated autophosphorylation. It counts as cell-based.
For data set [4], the target named is Vascular endothelial growth factor receptor 2 (Homo sapiens, UniProt P35968). Nature of the data set: Inhibition of recombinant VEGFR2 kinase domain (unknown origin). The method in brief: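 In vitro kinase assay using purified recombinant VEGFR-2 kinase domain; IC50 determined.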
Vascular endothelial growth factor receptor 2, sequence (P35968 whole entry, the tested form may be a part): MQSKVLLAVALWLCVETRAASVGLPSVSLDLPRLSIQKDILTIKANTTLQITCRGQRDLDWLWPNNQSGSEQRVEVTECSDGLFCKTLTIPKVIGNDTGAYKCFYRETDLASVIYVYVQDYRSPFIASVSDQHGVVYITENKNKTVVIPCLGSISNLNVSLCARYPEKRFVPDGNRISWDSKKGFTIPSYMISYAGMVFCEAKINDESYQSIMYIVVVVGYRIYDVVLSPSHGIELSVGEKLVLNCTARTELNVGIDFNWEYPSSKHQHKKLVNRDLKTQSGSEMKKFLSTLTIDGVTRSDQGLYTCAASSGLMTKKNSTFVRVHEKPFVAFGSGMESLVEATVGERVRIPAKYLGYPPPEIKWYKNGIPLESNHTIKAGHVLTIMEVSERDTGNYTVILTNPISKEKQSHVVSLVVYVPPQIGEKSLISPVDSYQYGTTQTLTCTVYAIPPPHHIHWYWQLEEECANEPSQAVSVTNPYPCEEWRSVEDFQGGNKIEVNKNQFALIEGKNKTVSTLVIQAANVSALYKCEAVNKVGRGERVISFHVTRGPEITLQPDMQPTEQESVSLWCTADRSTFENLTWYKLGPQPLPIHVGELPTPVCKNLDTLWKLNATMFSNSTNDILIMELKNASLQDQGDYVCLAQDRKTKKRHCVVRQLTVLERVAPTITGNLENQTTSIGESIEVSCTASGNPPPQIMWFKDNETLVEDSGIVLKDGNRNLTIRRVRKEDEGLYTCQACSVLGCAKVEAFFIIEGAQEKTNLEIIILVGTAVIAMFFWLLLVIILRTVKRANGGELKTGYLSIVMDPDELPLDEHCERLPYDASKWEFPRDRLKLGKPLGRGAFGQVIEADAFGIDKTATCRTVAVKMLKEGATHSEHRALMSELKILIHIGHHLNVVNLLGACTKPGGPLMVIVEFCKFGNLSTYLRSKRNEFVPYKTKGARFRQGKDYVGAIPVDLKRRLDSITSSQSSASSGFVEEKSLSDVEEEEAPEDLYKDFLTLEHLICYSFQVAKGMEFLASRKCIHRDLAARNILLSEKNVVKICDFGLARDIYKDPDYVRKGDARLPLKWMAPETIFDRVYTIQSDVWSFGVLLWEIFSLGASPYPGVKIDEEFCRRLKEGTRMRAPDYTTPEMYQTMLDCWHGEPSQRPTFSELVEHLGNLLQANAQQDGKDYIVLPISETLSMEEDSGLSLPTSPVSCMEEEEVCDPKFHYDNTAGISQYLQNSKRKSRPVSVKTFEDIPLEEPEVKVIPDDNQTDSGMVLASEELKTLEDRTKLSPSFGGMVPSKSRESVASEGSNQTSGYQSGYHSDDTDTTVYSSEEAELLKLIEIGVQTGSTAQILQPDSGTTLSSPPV
The target of data set [5] is T2, Receptor-type tyrosine-protein kinase FLT3 (Homo sapiens, UniProt P36888).
T2 sequence (P36888 whole entry): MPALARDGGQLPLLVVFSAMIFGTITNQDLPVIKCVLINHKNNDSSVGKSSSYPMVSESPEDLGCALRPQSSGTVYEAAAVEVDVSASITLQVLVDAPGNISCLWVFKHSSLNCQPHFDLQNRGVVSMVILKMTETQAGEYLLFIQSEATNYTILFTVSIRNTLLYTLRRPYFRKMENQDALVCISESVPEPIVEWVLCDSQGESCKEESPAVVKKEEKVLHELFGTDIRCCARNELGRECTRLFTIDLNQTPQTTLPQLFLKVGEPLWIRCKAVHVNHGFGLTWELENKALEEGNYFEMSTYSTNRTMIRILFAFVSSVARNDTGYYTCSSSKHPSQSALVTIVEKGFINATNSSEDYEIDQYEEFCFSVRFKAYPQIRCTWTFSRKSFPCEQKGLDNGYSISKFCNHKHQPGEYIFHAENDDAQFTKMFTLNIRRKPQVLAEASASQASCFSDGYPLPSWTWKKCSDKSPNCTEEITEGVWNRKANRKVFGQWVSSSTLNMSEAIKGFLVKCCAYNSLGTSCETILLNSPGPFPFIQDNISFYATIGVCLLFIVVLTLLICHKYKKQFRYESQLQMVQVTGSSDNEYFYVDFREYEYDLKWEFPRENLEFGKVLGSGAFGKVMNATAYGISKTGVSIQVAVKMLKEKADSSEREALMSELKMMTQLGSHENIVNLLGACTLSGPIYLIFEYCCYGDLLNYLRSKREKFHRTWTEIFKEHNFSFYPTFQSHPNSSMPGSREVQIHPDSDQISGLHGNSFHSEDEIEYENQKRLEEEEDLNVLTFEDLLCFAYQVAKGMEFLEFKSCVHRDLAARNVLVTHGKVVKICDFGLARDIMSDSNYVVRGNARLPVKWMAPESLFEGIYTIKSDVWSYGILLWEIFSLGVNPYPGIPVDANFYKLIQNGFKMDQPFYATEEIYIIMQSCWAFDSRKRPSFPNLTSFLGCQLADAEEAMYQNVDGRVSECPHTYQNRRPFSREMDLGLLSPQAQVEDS
Nature of the data set: Inhibition of FLT3 (unknown origin).

Data set [6] concerns the target Mast/stem cell growth factor receptor Kit (Homo sapiens, UniProt P10721). Nature of the data set: Inhibition of c-KIT (unknown origin).
The target in data set [7] is T3, Tyrosine-protein kinase receptor UFO (Homo sapiens, UniProt P30530).
T3 sequence (P30530 whole entry): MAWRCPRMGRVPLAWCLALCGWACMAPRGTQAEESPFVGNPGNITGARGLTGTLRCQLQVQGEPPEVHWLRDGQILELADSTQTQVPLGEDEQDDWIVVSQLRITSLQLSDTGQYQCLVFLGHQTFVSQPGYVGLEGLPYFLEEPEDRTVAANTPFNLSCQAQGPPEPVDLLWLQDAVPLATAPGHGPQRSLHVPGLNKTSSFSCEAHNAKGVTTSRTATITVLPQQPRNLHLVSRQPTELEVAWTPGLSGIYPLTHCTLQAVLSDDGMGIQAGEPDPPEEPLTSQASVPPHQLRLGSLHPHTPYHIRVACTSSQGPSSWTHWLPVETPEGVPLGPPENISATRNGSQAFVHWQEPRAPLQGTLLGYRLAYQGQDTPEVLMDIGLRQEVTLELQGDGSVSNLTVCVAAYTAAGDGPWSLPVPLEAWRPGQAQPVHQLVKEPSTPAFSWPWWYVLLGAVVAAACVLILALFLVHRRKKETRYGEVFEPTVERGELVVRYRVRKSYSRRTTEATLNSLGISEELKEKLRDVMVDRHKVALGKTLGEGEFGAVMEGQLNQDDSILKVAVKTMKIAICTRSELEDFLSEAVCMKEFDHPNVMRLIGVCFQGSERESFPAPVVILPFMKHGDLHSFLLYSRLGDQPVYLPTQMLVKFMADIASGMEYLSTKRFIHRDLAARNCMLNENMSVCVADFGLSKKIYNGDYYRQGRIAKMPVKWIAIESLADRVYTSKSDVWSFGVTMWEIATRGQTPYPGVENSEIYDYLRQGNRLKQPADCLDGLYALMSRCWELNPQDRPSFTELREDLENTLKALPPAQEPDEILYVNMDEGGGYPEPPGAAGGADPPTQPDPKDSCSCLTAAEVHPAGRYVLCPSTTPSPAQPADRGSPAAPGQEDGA
Nature of the data set: Inhibition of Axl (unknown origin).

In data set [8] the target is Proto-oncogene tyrosine-protein kinase receptor Ret (Homo sapiens, UniProt P07949). Nature of the data set: Inhibition of RET (unknown origin).
Data set [9] concerns the target Macrophage-stimulating protein receptor (Homo sapiens, UniProt Q04912). Nature of the data set: Inhibition of Ron (unknown origin).
The target in data set [10] is Platelet-derived growth factor receptor beta (Homo sapiens, UniProt P09619). Nature of the data set: Inhibition of PDGFRbeta (unknown origin).

T1 sequence (P08581 whole entry, the tested form may be a part): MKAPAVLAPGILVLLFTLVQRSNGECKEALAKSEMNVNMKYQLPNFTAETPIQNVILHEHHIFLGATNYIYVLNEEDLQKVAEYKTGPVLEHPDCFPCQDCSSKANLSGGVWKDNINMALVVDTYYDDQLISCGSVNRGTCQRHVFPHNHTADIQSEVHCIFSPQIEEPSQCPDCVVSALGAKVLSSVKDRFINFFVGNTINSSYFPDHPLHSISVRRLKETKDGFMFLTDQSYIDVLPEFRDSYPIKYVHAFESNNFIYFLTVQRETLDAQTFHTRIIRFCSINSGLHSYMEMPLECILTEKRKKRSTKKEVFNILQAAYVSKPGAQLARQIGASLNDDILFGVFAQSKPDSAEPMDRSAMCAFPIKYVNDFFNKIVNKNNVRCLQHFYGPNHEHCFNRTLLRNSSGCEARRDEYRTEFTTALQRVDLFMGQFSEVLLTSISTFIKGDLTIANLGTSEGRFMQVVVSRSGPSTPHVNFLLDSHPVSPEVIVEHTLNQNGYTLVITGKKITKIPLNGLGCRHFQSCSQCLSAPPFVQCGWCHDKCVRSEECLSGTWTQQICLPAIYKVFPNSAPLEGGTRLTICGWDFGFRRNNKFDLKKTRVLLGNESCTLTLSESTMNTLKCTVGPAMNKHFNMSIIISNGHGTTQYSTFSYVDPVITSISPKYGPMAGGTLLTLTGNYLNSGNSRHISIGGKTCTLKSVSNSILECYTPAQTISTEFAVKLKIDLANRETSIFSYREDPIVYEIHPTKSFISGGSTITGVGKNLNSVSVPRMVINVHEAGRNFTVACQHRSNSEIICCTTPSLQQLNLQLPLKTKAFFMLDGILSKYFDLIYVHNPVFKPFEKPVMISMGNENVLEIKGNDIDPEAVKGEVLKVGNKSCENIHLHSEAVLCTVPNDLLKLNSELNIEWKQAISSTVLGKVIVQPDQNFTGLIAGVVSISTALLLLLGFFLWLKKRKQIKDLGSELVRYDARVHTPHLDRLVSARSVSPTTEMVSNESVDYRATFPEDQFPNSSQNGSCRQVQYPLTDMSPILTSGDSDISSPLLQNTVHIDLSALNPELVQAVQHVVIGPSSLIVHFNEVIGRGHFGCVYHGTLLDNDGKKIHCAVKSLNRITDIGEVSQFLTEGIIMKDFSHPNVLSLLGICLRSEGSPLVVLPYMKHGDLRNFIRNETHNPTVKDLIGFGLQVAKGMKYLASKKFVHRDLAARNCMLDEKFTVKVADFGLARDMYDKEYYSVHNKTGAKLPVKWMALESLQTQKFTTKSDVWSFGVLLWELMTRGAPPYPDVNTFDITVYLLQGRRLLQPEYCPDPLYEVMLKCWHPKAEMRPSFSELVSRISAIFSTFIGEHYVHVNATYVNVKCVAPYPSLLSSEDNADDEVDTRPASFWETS
Macrophage-stimulating protein receptor, sequence (Q04912 25-304 limits assumed): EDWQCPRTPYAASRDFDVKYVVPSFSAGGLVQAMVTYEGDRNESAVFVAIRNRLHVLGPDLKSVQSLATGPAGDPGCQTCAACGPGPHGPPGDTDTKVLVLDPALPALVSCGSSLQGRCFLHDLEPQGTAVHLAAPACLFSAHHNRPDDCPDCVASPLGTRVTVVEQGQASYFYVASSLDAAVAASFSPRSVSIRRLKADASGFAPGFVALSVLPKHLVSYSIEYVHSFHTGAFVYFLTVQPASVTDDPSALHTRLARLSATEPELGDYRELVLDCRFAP
Macrophage-stimulating protein receptor, sequence (Q04912 310-1400 limits assumed): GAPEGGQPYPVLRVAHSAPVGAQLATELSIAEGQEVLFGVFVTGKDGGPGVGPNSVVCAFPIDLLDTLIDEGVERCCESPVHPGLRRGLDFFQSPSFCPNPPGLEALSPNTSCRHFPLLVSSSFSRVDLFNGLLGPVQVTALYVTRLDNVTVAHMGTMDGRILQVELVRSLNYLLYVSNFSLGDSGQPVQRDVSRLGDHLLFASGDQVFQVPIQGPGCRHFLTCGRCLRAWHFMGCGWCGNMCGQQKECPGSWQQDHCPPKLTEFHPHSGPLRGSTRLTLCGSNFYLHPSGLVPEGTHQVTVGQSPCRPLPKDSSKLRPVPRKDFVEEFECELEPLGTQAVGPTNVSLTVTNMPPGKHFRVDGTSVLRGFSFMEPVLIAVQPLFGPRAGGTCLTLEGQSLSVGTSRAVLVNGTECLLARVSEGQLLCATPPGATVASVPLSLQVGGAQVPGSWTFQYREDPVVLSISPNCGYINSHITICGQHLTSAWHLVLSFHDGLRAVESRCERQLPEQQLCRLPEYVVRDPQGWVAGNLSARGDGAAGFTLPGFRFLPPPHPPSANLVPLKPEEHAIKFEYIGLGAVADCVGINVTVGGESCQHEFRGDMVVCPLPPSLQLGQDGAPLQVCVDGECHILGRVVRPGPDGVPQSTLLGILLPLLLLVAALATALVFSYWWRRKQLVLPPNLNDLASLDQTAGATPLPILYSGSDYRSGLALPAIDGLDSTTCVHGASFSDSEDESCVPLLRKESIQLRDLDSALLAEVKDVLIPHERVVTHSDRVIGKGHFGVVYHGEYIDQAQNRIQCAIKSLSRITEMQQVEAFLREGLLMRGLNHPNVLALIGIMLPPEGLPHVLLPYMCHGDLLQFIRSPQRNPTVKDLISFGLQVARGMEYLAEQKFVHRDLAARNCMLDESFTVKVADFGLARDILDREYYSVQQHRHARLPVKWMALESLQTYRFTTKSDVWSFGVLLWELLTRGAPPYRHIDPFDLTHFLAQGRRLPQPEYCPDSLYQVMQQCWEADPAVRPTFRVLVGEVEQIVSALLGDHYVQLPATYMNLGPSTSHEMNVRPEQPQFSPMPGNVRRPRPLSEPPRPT
Mast/stem cell growth factor receptor Kit, sequence (P10721 whole entry): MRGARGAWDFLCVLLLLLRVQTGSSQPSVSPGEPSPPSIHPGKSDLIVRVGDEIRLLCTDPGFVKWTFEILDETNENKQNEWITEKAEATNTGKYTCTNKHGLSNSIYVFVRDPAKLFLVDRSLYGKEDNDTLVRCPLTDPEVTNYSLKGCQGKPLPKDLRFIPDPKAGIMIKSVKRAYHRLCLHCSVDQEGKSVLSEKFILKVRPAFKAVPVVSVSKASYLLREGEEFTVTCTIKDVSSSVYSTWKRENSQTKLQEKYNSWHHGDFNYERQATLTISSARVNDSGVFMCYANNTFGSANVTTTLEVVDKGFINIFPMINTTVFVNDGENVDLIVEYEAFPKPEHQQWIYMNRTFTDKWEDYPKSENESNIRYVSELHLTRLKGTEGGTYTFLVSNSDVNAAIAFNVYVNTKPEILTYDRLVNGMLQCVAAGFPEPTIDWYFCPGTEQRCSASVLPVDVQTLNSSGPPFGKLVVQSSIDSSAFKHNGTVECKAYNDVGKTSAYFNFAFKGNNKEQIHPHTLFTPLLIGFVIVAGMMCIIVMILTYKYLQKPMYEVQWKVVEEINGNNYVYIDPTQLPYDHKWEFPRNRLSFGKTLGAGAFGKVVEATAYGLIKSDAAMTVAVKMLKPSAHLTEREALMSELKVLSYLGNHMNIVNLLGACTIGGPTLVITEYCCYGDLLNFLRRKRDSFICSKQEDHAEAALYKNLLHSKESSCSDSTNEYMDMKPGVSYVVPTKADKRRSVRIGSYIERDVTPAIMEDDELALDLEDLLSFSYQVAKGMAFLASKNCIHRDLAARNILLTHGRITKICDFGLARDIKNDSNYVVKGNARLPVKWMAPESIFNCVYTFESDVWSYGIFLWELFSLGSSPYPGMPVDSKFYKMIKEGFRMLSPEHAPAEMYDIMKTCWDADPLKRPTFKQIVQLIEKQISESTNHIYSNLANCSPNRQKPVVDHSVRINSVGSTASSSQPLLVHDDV

As for `COc1cc2c(Oc3ccc(Nc4nccc5[nH]cc(-c6ccc(F)cc6)c(=O)c45)cc3F)ncnc2cc1OCCN1CCOCC1`, in data set [1], the concentration for half-maximal inhibition (IC50) (in general, the concentration that gives 50% inhibition) was 0.0245 µM.

With `COc1cc2ncnc(Oc3ccc(Nc4nccc5c4c(=O)c(-c4ccc(F)cc4)cn5C)cc3F)c2cc1OC`, the Ratio IC50 in the data set filed under Homo sapiens was greater than 422. In addition, the figures for the half-inhibitory concentration (IC50) in data set [1], in data set [3] and in data set [4] were 0.0071 µM, 0.0829 µM and greater than 3 µM, respectively. For the same molecule, the half-life (as a rule, how long it takes for the measured level to halve) in data set [2] turned out to be 4.27 h.

In the case of `COc1cc2c(Oc3ccc(Nc4nccc5[nH]cc(-c6ccc(F)cc6)c(=O)c45)cc3F)ncnc2cc1OCCCN1CCOCC1`, the IC50 is 0.0217 µM in data set [1] and 0.227 µM in data set [4].

Take `COc1cc2ncnc(Oc3ccc(Nc4nccc5c4c(=O)c(-c4ccc(F)cc4)cn5CC(=O)c4ccccc4)cc3F)c2cc1OC`: the figures for the IC50 in [1] and in data set [4] were 0.196 µM and greater than 3 µM, respectively.

On to `COc1cc2ncnc(Oc3ccc(Nc4nccc5[nH]cc(-c6ccc(F)cc6)c(=O)c45)cc3F)c2cc1OC`, for which the IC50 was determined as 0.0102 µM in data set [5]; 0.0451 µM in [6]; 0.011 µM in data set [7]; 0.0653 µM in data set [8]; 0.0901 µM in data set [9]; 1.36 µM in [10]. In addition, the IC50 in data set [3] is 0.0594 µM; in [4] it was 0.267 µM. The Ratio IC50 in the data set filed under Homo sapiens is 27.6. The molecule also came in with a half-life in data set [2] of 4.83 h.

For `COc1cc2ncnc(Oc3ccc(Nc4nccc5[nH]cc(-c6ccc(F)cc6)c(=O)c45)cc3F)c2cc1OCCCN1CCOCC1`, the IC50 in [1] is 0.0232 µM; in [4], 0.121 µM.

Turning to `COCCOc1cc2ncnc(Oc3ccc(Nc4nccc5[nH]cc(-c6ccc(F)cc6)c(=O)c45)cc3F)c2cc1OC`, the figures for the IC50 in [1] and in data set [4] were 0.042 µM and 0.14 µM, respectively.

`COc1cc2c(Oc3ccc(Nc4nccc5[nH]cc(-c6ccc(F)cc6)c(=O)c45)cc3F)ncnc2cc1OCCCO`: the IC50 in [1] is 0.0393 µM; in data set [4], 0.068 µM.

In the case of `COCCOc1cc2ncnc(Oc3ccc(Nc4nccc5[nH]cc(-c6ccc(F)cc6)c(=O)c45)cc3F)c2cc1OCCOC`, the IC50 came to 0.0195 µM in data set [1] and 0.0792 µM in [4].

Regarding `COc1cc2ncnc(Oc3ccc(Nc4nccc5[nH]cc(-c6ccc(F)cc6)c(=O)c45)cc3F)c2cc1OCCCN1CCCCC1`, the half-inhibitory concentration (IC50) in [1] stood at 0.0155 µM; in data set [4], 0.208 µM.

Consider `O=c1c(-c2ccc(F)cc2)c[nH]c2ccnc(Nc3ccc(Oc4ncnc5cc6c(cc45)OCCOCCOCCO6)c(F)c3)c12`, for which the IC50 in [1] came out at 0.0095 µM; in data set [4] it was 0.0476 µM. In data set [2], this molecule yielded a half-life of 0.83 h.

With `COCCOc1cc2c(Oc3ccc(Nc4nccc5[nH]cc(-c6ccc(F)cc6)c(=O)c45)cc3F)ncnc2cc1OC`, the IC50 in data set [1] came to 0.036 µM; in data set [4], 0.0973 µM.

Regarding `COc1cc2c(Oc3ccc(Nc4nccc5[nH]cc(-c6ccc(F)cc6)c(=O)c45)cc3F)ncnc2cc1OCCO.Cc1ccc(S(=O)(=O)O)cc1`, the IC50 in data set [1] was found to be 0.0139 µM; in data set [4], 0.0217 µM. In [2], this molecule gave a half-life of 3.85 h.

Consider `CCN(CC)CCCOc1cc2c(Oc3ccc(Nc4nccc5[nH]cc(-c6ccc(F)cc6)c(=O)c45)cc3F)ncnc2cc1OC`, for which the IC50 in [1] came to 0.0094 µM; in data set [3], 0.397 µM; in [4], 0.163 µM.

As for `COc1cc2ncnc(Oc3ccc(Nc4nccc5[nH]cc(-c6ccc(F)cc6)c(=O)c45)cc3F)c2cc1OCC(C)(C)O`, the figures for the IC50 in data set [1] and in data set [4] were 0.0079 µM and 0.0529 µM, respectively. Moreover, in data set [2], the half-life worked out at 4.17 h.

`COc1cc2c(Oc3ccc(Nc4nccc5[nH]cc(-c6ccc(F)cc6)c(=O)c45)cc3F)ncnc2cc1OCCCN1CCCC1`: the IC50 in [1] came out at 0.0083 µM; in data set [3], 0.13 µM; in data set [4], 0.128 µM.

In the case of `COc1cc2ncnc(Oc3ccc(Nc4nccc5[nH]cc(-c6ccc(F)cc6)c(=O)c45)cc3F)c2cc1OCCO.Cc1ccc(S(=O)(=O)O)cc1`, the IC50 worked out at 0.0035 µM in data set [1] and 0.0123 µM in data set [4]. In addition, the half-life in [2] amounted to 4.68 h.

Consider `COCCn1cc(-c2ccc(F)cc2)c(=O)c2c(Nc3ccc(Oc4ncnc5cc(OC)c(OC)cc45)c(F)c3)nccc21`, for which the IC50 in data set [1] is 0.164 µM; in [4], greater than 3 µM.

For `COc1cc2c(Oc3ccc(Nc4nccc5[nH]cc(-c6ccc(F)cc6)c(=O)c45)cc3F)ncnc2cc1OCC1CCN(C)CC1`, the IC50 in [1] was 0.0154 µM; in [4], 0.033 µM.

With `CCn1cc(-c2ccc(F)cc2)c(=O)c2c(Nc3ccc(Oc4ncnc5cc(OC)c(OC)cc45)c(F)c3)nccc21`, in the data set filed under Homo sapiens, the Ratio IC50 was greater than 275. In addition, the IC50 in data set [1] was 0.0288 µM; in data set [4] it was greater than 3 µM.

Regarding `COc1cc2c(Oc3ccc(Nc4nccc5[nH]cc(-c6ccc(F)cc6)c(=O)c45)cc3F)ncnc2cc1OCC(C)(C)O`, the IC50 in data set [1] stood at 0.0652 µM; in data set [4] it was 0.0939 µM.

For the molecule `COc1cc2ncnc(Oc3ccc(Nc4nccc5[nH]cc(-c6ccc(F)cc6)c(=O)c45)cc3F)c2cc1OCCCN1CCCC1`, the 50% inhibitory concentration (IC50) in [1] came out at 0.0081 µM; in data set [4] it was 0.145 µM.

For the molecule `COc1cc2ncnc(Oc3ccc(Nc4nccc5[nH]c(C)c(-c6ccc(F)cc6)c(=O)c45)cc3F)c2cc1OC`, the IC50 in [1] came out at 0.227 µM; in data set [4] it was 0.455 µM.
